Results: ChEMBL document CHEMBL1123888, “Aldosterone antagonists. 2. Synthesis and biological activities of 11,12-dehydropregnane derivatives” (J Med Chem, 1987)
Calls of active or inactive are those of the source. The calls are words filed in the database; no cut-off is given here.

How the values were obtained:
[1] = molecular target: T1, Mineralocorticoid receptor (Rattus norvegicus) (UniProt P22199); assay: Antagonist activity against Mineralocorticoid receptor was determined after subcutaneous administration in Male Sprague Dawley rats; format: functional, organism-based
T1 sequence (whole entry): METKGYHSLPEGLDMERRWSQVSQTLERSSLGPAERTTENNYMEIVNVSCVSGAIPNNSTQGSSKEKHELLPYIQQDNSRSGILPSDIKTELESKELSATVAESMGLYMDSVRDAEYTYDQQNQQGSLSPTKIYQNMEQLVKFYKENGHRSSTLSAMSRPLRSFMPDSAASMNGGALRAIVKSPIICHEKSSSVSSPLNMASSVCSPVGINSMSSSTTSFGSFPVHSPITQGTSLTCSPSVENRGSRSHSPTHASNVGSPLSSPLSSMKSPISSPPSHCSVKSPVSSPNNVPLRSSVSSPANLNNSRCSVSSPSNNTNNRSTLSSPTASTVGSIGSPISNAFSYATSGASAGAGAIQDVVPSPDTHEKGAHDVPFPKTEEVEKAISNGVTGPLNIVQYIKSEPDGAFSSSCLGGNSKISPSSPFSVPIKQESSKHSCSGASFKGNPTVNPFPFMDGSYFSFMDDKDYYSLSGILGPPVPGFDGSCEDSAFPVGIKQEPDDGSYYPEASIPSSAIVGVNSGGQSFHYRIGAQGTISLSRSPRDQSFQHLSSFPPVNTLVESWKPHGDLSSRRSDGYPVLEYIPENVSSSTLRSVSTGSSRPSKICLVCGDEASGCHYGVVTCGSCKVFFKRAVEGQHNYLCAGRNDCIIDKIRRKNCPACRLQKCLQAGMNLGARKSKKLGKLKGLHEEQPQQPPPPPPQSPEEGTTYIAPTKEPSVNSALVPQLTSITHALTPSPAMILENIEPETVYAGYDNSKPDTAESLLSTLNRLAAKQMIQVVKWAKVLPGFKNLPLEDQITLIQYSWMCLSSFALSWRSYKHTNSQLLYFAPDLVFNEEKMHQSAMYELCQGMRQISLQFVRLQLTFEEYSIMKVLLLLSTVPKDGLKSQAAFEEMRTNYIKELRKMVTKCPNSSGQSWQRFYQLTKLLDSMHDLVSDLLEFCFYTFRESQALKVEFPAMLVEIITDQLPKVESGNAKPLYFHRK
In short: (§1)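 Male rats were bilaterally adrenalectomized (bioassay modified from Kagawa). Ald (1 µg/kg) was given sc, immediately followed by test compound in sesame oil sc or orally. Urine was collected from 2 to 6 h after steroid. Potency came from the urinary Na/K ratio of sample versus control, with 95% confidence limits.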

[2] = molecular target: T1, Mineralocorticoid receptor (Rattus norvegicus); assay: Relative binding affinity to the rat mineralocorticoid receptor determined in rat renal cytosol using [3]Ald as ligand
In short: (§2)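 Renal cytosol came from male Sprague-Dawley rats (4-8 weeks) adrenalectomized bilaterally 1 or 2 days earlier. It was incubated with various competitor concentrations and about 1 nM [3H]Ald for 42-48 h at 0 °C or 100-120 min at 25 °C. Bound and free steroid were separated by DCC.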

Rattus norvegicus = species: Rattus norvegicus; assay: Displacement of [3H]promegestone from progestin receptor of rat uterine cytosol at 0 degree Centigrade
In short: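 Uteri from estradiol-primed rats supplied the cytosol. It was incubated with various competitor concentrations and about 1 nM [3H]promegestone for 16-20 h at 0 °C. Bound and free steroid were separated by DCC. RBA (progesterone = 100%) = 100 × ratio of the 50%-inhibition concentrations of standard and competitor.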

[3] = molecular target: T1, Mineralocorticoid receptor (Rattus norvegicus); assay: Displacement of [3]Aldosterone from mineralocorticoid receptor of rat renal cytosol at 0 degree Centigrade; in short: as §2
[4] = molecular target: T1, Mineralocorticoid receptor (Rattus norvegicus); assay: Relative binding affinity against Mineralocorticoid receptor in Male Sprague-Dawley rats; in short: as §2
[5] = molecular target: T1, Mineralocorticoid receptor (Rattus norvegicus); assay: Antagonist activity against Mineralocorticoid receptor after oral administration in Male Sprague Dawley rats; (-) = negative; format: functional, organism-based; in short: as §1
[6] = molecular target: T1, Mineralocorticoid receptor (Rattus norvegicus); assay: Antagonist activity against Mineralocorticoid receptor after subcutaneous administration in Male Sprague Dawley rats; (+) =positive; format: functional, organism-based; conditions: filed as antagonist; in short: as §1
[7] = molecular target: T1, Mineralocorticoid receptor (Rattus norvegicus); assay: Relative binding affinity against mineralocorticoid receptor determined in rat renal cytosol using [3]Ald as ligand; in short: as §2
[8] = molecular target: T1, Mineralocorticoid receptor (Rattus norvegicus); assay: Antagonist activity against Mineralocorticoid receptor after po administration in Male Sprague Dawley rats; (-) = negative; format: functional, organism-based; in short: as §1
[9] = molecular target: T2, Progesterone receptor (Rattus norvegicus) (UniProt Q63449); assay: Relative binding affinity against progesterone receptor determined in rat […] cytosol using [3H]DHT as ligand
T2 sequence (whole entry): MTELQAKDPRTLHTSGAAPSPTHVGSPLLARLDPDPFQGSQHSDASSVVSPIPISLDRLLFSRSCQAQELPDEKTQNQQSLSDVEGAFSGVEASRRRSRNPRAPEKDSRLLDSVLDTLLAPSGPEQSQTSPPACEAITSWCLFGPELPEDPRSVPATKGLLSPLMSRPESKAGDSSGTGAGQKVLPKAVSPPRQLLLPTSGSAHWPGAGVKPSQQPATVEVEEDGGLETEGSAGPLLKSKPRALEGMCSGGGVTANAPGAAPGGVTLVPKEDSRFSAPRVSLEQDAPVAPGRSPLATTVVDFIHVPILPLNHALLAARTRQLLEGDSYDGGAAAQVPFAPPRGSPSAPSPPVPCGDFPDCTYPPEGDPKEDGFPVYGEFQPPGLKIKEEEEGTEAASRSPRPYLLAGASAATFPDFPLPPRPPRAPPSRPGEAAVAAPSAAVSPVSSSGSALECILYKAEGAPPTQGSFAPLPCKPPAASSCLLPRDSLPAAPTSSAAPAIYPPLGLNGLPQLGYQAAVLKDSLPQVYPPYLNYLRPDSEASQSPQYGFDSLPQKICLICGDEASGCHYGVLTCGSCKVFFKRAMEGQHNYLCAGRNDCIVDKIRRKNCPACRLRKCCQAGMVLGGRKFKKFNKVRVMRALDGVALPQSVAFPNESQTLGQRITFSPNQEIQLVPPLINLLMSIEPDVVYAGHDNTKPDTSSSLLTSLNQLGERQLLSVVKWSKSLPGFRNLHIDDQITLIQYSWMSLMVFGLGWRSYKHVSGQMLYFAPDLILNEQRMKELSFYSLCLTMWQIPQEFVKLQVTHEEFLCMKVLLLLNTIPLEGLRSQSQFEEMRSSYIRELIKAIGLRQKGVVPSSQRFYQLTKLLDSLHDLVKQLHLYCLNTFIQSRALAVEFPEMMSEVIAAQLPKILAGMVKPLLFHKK

[10] = molecular target: T1, Mineralocorticoid receptor (Rattus norvegicus); assay: Relative anti-mineralocorticoid potency compared to Spironolactone after oral administration; format: functional, organism-based; in short: as §1
[11] = molecular target: T1, Mineralocorticoid receptor (Rattus norvegicus); assay: Antagonist activity against Mineralocorticoid receptor after oral administration in Male Sprague Dawley rats; (+) =positive; format: functional, organism-based; conditions: filed as antagonist; in short: as §1
[12] = molecular target: T1, Mineralocorticoid receptor (Rattus norvegicus); assay: Agonist activity against Mineralocorticoid receptor was determined after subcutaneous administration in Male Sprague Dawley rats; (+) =positive; format: functional, organism-based; conditions: filed as agonist
[13] = molecular target: T2, Progesterone receptor (Rattus norvegicus); assay: Relative binding affinity against progesterone receptor in […]
[14] = molecular target: T2, Progesterone receptor (Rattus norvegicus); assay: In vivo relative Progestational activity in Male Sprague-Dawley rats was determined.; format: functional, organism-based

Structure (SMILES)	Activity [1]	RBA [2] [%]	Activity [6]	RBA [7] [%]	other results
CC12CCC(=O)C=C1C1CC1C1C2C=CC2(C)C1C1CC1[C@@]21CCC(=O)O1 (stereo partly drawn)	inactive	760	–	–	RBA (Rattus norvegicus): 540%; RBA [3]: 300%
C[C@]12CCC(=O)C=C1CC[C@@H]1[C@@H]2[C@H]2C[C@]3(CO2)[C@@H](C(=O)CO)CC[C@@H]13	–	–	–	–	relative binding affinity (RBA) [4]: 50
C[C@]12CCC(=O)C=C1C=C[C@@H]1[C@@H]2CC[C@@]2(C)[C@H]1CC[C@@]21CCC(=O)O1	–	2.9	Antagonist	1.7	Activity [5]: inactive
CC12C=CC(=O)C=C1[C@H]1C[C@H]1C1C2C=CC2(C)C1CC[C@@]21CCC(=O)O1 (stereo partly drawn)	–	48	Antagonist	32	Activity [5]: inactive; Activity [8]: inactive; RBA [9]: 1.9%; Relative potency [10]: 1.31
CC12CCC(=O)C=C1CCC1C2C=CC2(C)C1C1CC1[C@@]21CCC(=O)O1 (stereo partly drawn)	–	650	–	–	RBA [3]: 310%
CC(=O)S[C@@H]1CC2=CC(=O)C=CC2(C)C2C=CC3(C)C(CC[C@@]34CCC(=O)O4)C21 (stereo partly drawn)	inactive	71	Antagonist	23	RBA [9]: 3.9%; Relative potency [10]: 0.77; Activity [11]: Antagonist
CC(=O)S[C@@H]1CC2=CC(=O)CC[C@]2(C)[C@H]2CC[C@@]3(C)[C@@H](CC[C@@]34CCC(=O)O4)[C@H]12	inactive	15	Antagonist	3.2	RBA (Rattus norvegicus): 2.6%; Activity [11]: Antagonist
CC(C)(C)C(=O)S[C@@H]1CC2=CC(=O)C=CC2(C)C2C=CC3(C)C(CC[C@@]34CCC(=O)O4)C21 (stereo partly drawn)	–	530	Antagonist	1000	Activity [8]: inactive; RBA [9]: 18%; Activity [11]: Antagonist
CC12C=CC(=O)C=C1C[C@@H](SC(=O)c1ccccc1)C1C2C=CC2(C)C1CC[C@@]21CCC(=O)O1 (stereo partly drawn)	inactive	37	–	3.7	Activity [12]: Agonist
CC(=O)[C@H]1CC[C@H]2[C@@H]3CCC4=CC(=O)CC[C@]4(C)[C@H]3CC[C@]12C	–	–	–	–	RBA [13]: 100%; Relative activity [14]: 1
CC12C=CC(=O)C=C1CCC1C2C=CC2(C)C1CC[C@@]21CCC(=O)O1 (stereo partly drawn)	inactive	71	–	120	Activity [12]: Agonist; RBA (Rattus norvegicus): 7.5%
